FID counter: compounds displacing fluorescent DNA intercalator, primary screen, artefact control for HCV NS3 helicase inhibitor project, biochemical, FID fluorescence; AID 1845, 2009; 290,000 tested, 0.17% active; DNA fluorescent intercalator displacement; inhibition, % at 7.9 µM; in the data active = inhibition above about 37%;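 also: higher means more ethidium bromide displaced from hairpin DNA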
TRPC4 PAM: positive allosteric modulators of TRPC4, primary screen, cell-based, mouse TRPC4beta, HEK293 mu-opioid, Fluo-4 calcium; Short transient receptor potential channel 4 (Mus musculus), Q9QUQ5; DAMGO EC20, Fluo-4 Ca2+ flux; active compounds read high; B-score at 10 µM; 310,000 tested, 0.42% active;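 active = B-score of calcium response area above 5 SD of library B-scores, with initial fluorescence ratio within 5 SD of library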
TRPC6 inh: mouse TRPC6 channel inhibitors, primary screen, cell-based, HEK293, membrane potential dye | B-score at 10 µM | 310,000 tested, 1.1% active | ACh-evoked depolarization; active compounds read low | Short transient receptor potential channel 6 (Mus musculus), Q61143;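 active = B-score under library mean minus 3 SD, initial fluorescence not abnormally high, positive integrated signal ratio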;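 also: B-score derived from integrated fluorescence ratio over the kinetic read; more negative B-score means stronger inhibition of depolarization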
TRPC6 activator: mouse TRPC6 channel activators, primary screen, cell-based, HEK293, membrane potential dye | AID 2550, 2010 | Short transient receptor potential channel 6 (Mus musculus), Q61143 | HEK293-TRPC6 membrane potential dye fluorescence; active compounds read high | B-score at 10 µM | 310,000 tested, 0.13% active;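 active = B-score of the integrated fluorescence ratio above library mean plus 3 SD, and starting fluorescence ratio within library mean plus 5 SD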;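 also: higher score means more depolarization so channel activation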
TRPC4 inh: inhibitors of mouse TRPC4 channel, primary screen, Fluo4 calcium, HEK293 TRPC4beta/mu-opioid cells. Short transient receptor potential channel 4 (Mus musculus), Q9QUQ5. AID 2247, 2010. 300,000 tested, 0.39% active. DAMGO-evoked Fluo4 calcium flux; active compounds read low. B-score at 10 µM;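 active = B-score over 3 SD under the library average, no early fluorescence shift, positive overall ratio signal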
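Assay system – HEK293 line stably carrying TRPC4beta and mu-opioid receptor · Doses – single dose · Detection – Fluo4 calcium-dye fluorescence, kinetic read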
TRPC4 agonist: activators of mouse TRPC4 channel, primary screen, Fluo4 calcium, HEK293 TRPC4beta/mu-opioid cells; B-score at 10 µM; Fluo4 calcium fluorescence; active compounds read high; Short transient receptor potential channel 4 (Mus musculus), Q9QUQ5; 310,000 tested, 0.49% active;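 active = B-score above 5 SD of library B-scores, and initial fluorescence ratio not above library mean plus 5 SD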;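 also: positive B-score marks a calcium rise read as TRPC4 activation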
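Assay system: HEK293 cells stably co-expressing mouse TRPC4beta and mu-opioid receptor / Timing: Fluo4 dye loading 45 min at room temperature, 110 s recording / Signal: Fluo4 calcium-sensitive dye fluorescence, kinetic, 1 Hz baseline / Read-out: integrated baseline-normalised fluorescence ratio, converted to per-well B score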
Each line names hits and unclear results; the compound was inactive in the other large screens. In the library only some 2.3% were active in any assay of this set; here they are far more common.

COc1ccc(N2CCN(C(=O)CNC(=O)Cn3cnc4sc(C)c(C)c4c3=O)CC2)cc1	none
NC(N)=NN=C1CCCCCCCCCCC1	TRPC4 agonist 49
Cc1cc(NC(=O)CCC(=O)N(c2ccccc2)C(C)C(=O)NC2CCCC2)no1 (configuration not stated)	none
CCCCN(CC)CCNC(=O)c1cc2c(-c3ccc(Cl)cc3)nn(C)c2s1	TRPC4 agonist 94
Cc1cc(N2CCCCC2)nc(N)n1	TRPC4 agonist 80
Cc1cccc(C(=O)OCC(=O)NCCNC(=O)COC(=O)c2cccc(C)c2C)c1C	none
COC(=O)CSc1nn(-c2ccc(F)cc2)c(=S)s1	TRPC4 inh -5
Cc1nn(C)c(Cl)c1CN1CCCC(CCC(=O)NCc2ccccc2F)C1 (configuration not stated)	none
CCNC(=S)N(Cc1cc2cc(C)c(C)cc2[nH]c1=O)C1CCCC1	none
CCOC(=O)C1(Cc2cccc(F)c2)CCN(C(=O)COC)CC1	none
Cc1cc(OCCCn2ccnc2)ccc1[N+](=O)[O-]	TRPC4 PAM 21, TRPC4 agonist 43
Cc1nn(-c2ccccc2)c(Cl)c1/C=N/Nc1ccc(Cl)c(C(=O)O)c1	none
C[C@H]1CCC(=O)N([C@H](COc2ccccc2)Cc2ccccc2)CC1	none
Cc1c(OCC(=O)NCC(O)c2ccccc2)ccc2c3c(c(=O)oc12)CCCC3 (configuration not stated)	none
CCOC(=O)CC1CCCCN1C(=O)c1cc(COc2cccc3cnccc23)on1 (configuration not stated)	none
Fc1ccc(-n2cc(CNCCc3ccccn3)c(-c3ccccc3Cl)n2)cc1	TRPC4 agonist 253
N#C/C(=C/c1ccc(N2CCOCC2)o1)c1nc2ccccc2[nH]1	none (no result: TRPC4 PAM, TRPC6 inh, TRPC6 activator, TRPC4 inh, TRPC4 agonist)
Cc1ccc(NC(=O)NC(=O)CN2C(=O)NC3(CCCCCCC3)C2=O)c(C)c1	TRPC6 inh -5.6
CCOc1ccccc1/C=C/c1onc(C)c1S(=O)(=O)N1CCC(C(=O)NC(C)(C)C)CC1	none
Cc1cc(Cl)ccc1NC(=O)CN1C(=O)NC2(CCCC2)C1=O	none
C=CCc1ccc(OCC(O)CN2CCN(c3ccccc3OC)CC2)c(OC)c1 (configuration not stated)	none
COc1ccc(Nc2cc(C(=O)NCCCN3CCOCC3)c3ccccc3n2)cc1	none
CCCN1C(=O)c2[nH]nc(-c3cc(Cl)c(C)cc3O)c2C1c1ccc(O)c(OC)c1 (configuration not stated)	TRPC4 PAM 11
COc1cccc(NC(=S)NN2C(C)CCCC2C)c1 (configuration not stated)	TRPC4 PAM 11
COc1ccc2nc(C)cc(NCc3ccc(F)cc3)c2c1	TRPC4 inh -6
C=CCn1c(CCNC(=O)c2ccco2)nc2ccccc21	TRPC4 agonist 168
CCCCCCCNC(=O)CN1N=C(c2ccc(C)cc2)CCC1=O	none
Cc1ccc(CNC(=O)c2cc3c(=O)n4ccccc4nc3n(Cc3ccco3)c2=N)cc1	none (no result: FID counter)
C#CCNC(=O)C1=C[C@@H](C)[C@H](CCCO)[C@@H](OCC)O1	none (no result: FID counter)
FC(F)(F)c1cnc(N2CCSCC2)c(Cl)c1	none
CCC(=O)c1ccccc1OCCCN1CCC(Cc2ccccc2)CC1	TRPC6 inh -6.5
CCOC(=O)C1(CCCc2ccccc2)CCN(Cc2cn(CC)nc2C)CC1	TRPC4 agonist 124
COc1cc(/C=C2\C(=N)N3N=CSC3=NC2=O)ccc1OS(=O)(=O)c1ccccc1	none
COc1cc2c(cc1OC)C(C)N(C(=O)C(NC(=O)c1ccccc1)C(C)C)CC2 (configuration not stated)	TRPC4 agonist 96

Screening results deposited in PubChem BioAssay by several laboratories.
